Source: article PMC4324418 (ACS Chemical Neuroscience, 2014)

Legend:
[1] = biological target: T1, rat M4 receptor (Rattus norvegicus, UniProt P08485); assay type: cell-based; details: maximum response as % of the Emax of ACh
T1 sequence (P08485 1-478): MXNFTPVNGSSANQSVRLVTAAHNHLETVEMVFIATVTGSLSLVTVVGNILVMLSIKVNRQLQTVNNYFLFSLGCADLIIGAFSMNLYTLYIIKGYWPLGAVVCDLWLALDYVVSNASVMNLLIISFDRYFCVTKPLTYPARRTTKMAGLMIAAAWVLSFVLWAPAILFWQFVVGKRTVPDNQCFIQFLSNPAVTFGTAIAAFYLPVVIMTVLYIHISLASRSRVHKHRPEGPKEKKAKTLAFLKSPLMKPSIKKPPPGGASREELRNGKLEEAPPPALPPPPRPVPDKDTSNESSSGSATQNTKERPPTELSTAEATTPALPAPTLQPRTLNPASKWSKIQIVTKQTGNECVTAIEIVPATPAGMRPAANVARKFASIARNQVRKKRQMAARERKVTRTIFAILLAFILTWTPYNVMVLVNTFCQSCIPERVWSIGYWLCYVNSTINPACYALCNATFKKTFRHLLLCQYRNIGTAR

[2] = biological target: T2, human M4 (Homo sapiens, UniProt P08173); assay type: cell-based; details: maximum response as % of the Emax of ACh
T2 sequence (P08173 1-479): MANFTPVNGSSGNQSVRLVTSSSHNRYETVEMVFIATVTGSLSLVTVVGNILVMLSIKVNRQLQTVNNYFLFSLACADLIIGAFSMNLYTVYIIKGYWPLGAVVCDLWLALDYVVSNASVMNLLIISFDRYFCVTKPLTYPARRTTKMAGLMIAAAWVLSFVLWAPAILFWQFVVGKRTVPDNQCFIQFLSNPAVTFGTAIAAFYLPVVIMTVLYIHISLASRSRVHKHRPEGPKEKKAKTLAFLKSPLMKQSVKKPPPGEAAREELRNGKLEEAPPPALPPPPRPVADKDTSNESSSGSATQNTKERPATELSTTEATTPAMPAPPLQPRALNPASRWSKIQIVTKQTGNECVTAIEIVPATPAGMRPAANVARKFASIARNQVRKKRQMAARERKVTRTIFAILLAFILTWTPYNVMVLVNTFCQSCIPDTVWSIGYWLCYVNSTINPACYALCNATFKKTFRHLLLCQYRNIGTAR

[3] = tested on: rat M5 receptor; assay: Calcium mobilization, selectivity; assay type: cell-based
How it was run: (§1)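 Cells were seeded at 15000/well in DMEM with 10% dialyzed FBS, 20 mM HEPES and 1 mM pyruvate, then cultured overnight at 37 °C/5% CO2. M2 and M4 lines were cotransfected with Gqi5. Cells were loaded with 1 μM Fluo-4AM (HBSS, 20 mM HEPES, 2.5 mM probenecid, pH 7.4) for 50 min at 37 °C. ACh was added 140 s after test compound. Calcium signal was expressed as % of the 10 μM ACh maximum.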

[4] = tested on: human M1 receptor; assay: Calcium mobilization, selectivity; assay type: cell-based
How it was run: as §1

[5] = tested on: human M2 receptor; assay: Calcium mobilization, selectivity; assay type: cell-based
How it was run: as §1

[6] = tested on: human M3 receptor; assay: Calcium mobilization, selectivity; assay type: cell-based
How it was run: as §1

[7] = biological target: T3, human adenosine transporter (Homo sapiens, UniProt Q99808); assay: [3H]adenosine uptake functional assay; assay type: cell-based
T3 sequence (Q99808 1-456): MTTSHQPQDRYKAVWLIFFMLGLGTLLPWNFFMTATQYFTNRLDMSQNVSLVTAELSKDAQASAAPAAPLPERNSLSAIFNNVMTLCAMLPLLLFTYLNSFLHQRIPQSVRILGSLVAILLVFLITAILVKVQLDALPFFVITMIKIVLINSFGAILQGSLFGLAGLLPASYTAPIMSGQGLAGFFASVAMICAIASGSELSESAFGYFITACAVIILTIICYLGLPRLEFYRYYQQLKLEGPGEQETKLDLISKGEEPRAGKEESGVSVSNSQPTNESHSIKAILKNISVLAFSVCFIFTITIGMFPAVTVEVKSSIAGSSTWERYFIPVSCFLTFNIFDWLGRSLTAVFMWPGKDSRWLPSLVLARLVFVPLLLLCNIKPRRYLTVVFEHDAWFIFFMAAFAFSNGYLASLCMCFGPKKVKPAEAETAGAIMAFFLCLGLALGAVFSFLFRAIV

[8] = in vitro; assay type: in vitro ADME; details: rat, plasma
[9] = Mouse brain homogenate binding; assay type: in vitro ADME
[10] = Amphetamine-induced hyperlocomotion in wild-type mice; assay type: in vivo, mouse; details: mouse, brain, ip, WT mice
[11] = tested on: wild-type mice; assay: as above; assay type: in vivo, mouse; details: WT mice, amphetamine […] SC
[12] = tested on: wild-type mice; assay: Nociceptive response to increasing footshock current intensities; assay type: in vivo, mouse; details: 10 mg/kg IP
How it was run: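 Mice received vehicle (10% Tween 80 in sterile water, IP) or test compound (10 mg/kg IP) and were placed in conditioning chambers 30 min later. Behavioural responses were scored over rising footshock currents, 0–0.5 mA in 0.05 mA steps. Groups had 6–10 animals. Data: mean ± SEM, one-way ANOVA with Bonferroni test.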

[13] = tested on: wild-type mice; assay: Cue-dependent fear conditioning; assay type: in vivo, mouse; details: 3–30 mg/kg prior to the conditioning session
[14] = tested on: wild-type mice; assay: Modified Irwin neurological test battery; assay type: in vivo, mouse; details: 10–30 mg/kg
[15] = rat (data not shown)
[16] = Pharmacokinetic and brain distribution studies in mice; details: for AUC(0-t) / Cmax / Tmax: male, C57BL/6, mouse, in vivo

## Cc1nnc2sc(C(=O)NCc3ccc(S(=O)(=O)C(F)(F)F)cc3)c(N)c2c1C [VU0467154, 5-amino-3,4-dimethyl-N-(4-((trifluoromethyl)sulfonyl)benzyl)thieno[2,3-c]pyridazine-6-carboxamide]
[1]
  %AChmax: 68%
[2]
  %AChmax: 55%
[3]
  potentiation of ACh response (calcium response): lack of a calcium response
[4]
  potentiation of ACh response (calcium response): lack of a calcium response
[5]
  potentiation of ACh response (calcium response): lack of a calcium response
[6]
  potentiation of ACh response (calcium response): lack of a calcium response
[7]
  IC50: 240 nM
[8]
  fraction unbound: 0.031
[9]
  fraction unbound: 0.014
[10]; 0.3 mg/kg, mean Cbrain, 0.3 mg/kg IP, at 2.5 h postadministration
  concentration at 2.5 h: 24 nM
[10]; 0.3 mg/kg, mean Cbrain,u, 0.3 mg/kg IP, 2.5 h, in vitro mouse fubrain 0.014
  concentration at 2.5 h: 0.3 nM
[10]; 3 mg/kg, mean Cbrain, 3 mg/kg IP, at 2.5 h postadministration
  concentration at 2.5 h: 157 nM
[10]; 3 mg/kg, mean Cbrain,u, 3 mg/kg IP, 2.5 h, in vitro mouse fubrain 0.014
  concentration at 2.5 h: 2.2 nM
[10]; 10 mg/kg, mean Cbrain, 10 mg/kg IP, at 2.5 h postadministration
  concentration at 2.5 h: 398 nM
[10]; 10 mg/kg, mean Cbrain,u, 10 mg/kg IP, 2.5 h, in vitro mouse fubrain 0.014
  concentration at 2.5 h: 5.6 nM
[10]; 30 mg/kg, mean Cbrain,u, 30 mg/kg IP, 2.5 h, in vitro mouse fubrain 0.014
  concentration at 2.5 h: 8.1 nM
[11]; 0.3 mg/kg IP
  mean reversal of AHL: 3.7%
[11]; 1 mg/kg IP
  mean reversal of AHL: 41.6%
[11]; 3 mg/kg IP
  mean reversal of AHL: 70.4%
[11]; 10 mg/kg IP
  mean reversal of AHL: 81.5%
[11]; 30 mg/kg IP
  mean reversal of AHL: 90.7%
[12]
  footshock threshold to elicit jumping: increased the threshold to elicit jumping
  twitching, flinching, and vocalizing responses to increasing foot shock intensities: did not alter
[13]
  acquisition of cue-dependent fear conditioning: enhanced acquisition of cue-dependent fear conditioning
[14]
  autonomic and somatosensory side effects: did not exhibit autonomic and somatosensory side effects
[15]
  biliary and urinary excretion of the parent compound: Negligible
[16]; ip, 3 mg/kg
  AUC(0-t): 9.2 µM·h
  Cmax: 2000 nM
  Tmax: 1 h
[16]; ip, 10 mg/kg
  AUC(0-t): 39 µM·h
  Cmax: 5600 nM
  Tmax: 0.5 h
[16]; ip, 30 mg/kg
  Tmax: 0.5 h
[16]; po, 10 mg/kg
  AUC(0-t): 46 µM·h
  Cmax: 7600 nM
  Tmax: 1 h
[16]; po, 30 mg/kg
  AUC(0-t): 66 µM·h
  Cmax: 11000 nM
  Tmax: 1 h
[16]; mouse, IP 3 mg/kg, brain
  brain AUC0–24h: 5.9 µM·h
